This sample holds only a part of the variants without activity. Bounds are passed on as bounds.

B1: tRNA (parent)
chain: GUUCCGUUGGCGUAAUGGUAACGCGUCUCCCUCCUAAGGAGAAGACUGCGGGUUCGAGUCCCGUACGGAACG

The data set covers variants of B1. Nature of the data set: yeast fitness relative to wild type (ratio to wild type); higher = fitter; tRNA-Arg(CCU), competitive growth, 37 C, YPD. Summed up:
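For this measurement, the tRNA-Arg(CCU) gene was varied by chemical synthesis at a 3% per-site mutation rate across 69 sites, and each variant was placed at the native genomic locus in Saccharomyces cerevisiae. The pooled strains went through a 24-hour competition in YPD at 37°C in six parallel replicates, with amplicons from start and end populations read by 100-nucleotide paired-end sequencing. Darwinian fitness relative to wild type followed from the change in each genotype's frequency. Genotypes needed ≥ 100 starting reads, and estimates < 0.5 were set to 0.5.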
On to G56C C62A, for which the yeast fitness came to 0.563.
As for U54G A65U G67A, the figure is 0.545; as for G51C U54C A57G, at most 0.5.
As for U54C C62U G68C, the figure is at most 0.5; as for G52C G67C, 0.555.
With U53A G68A, the yeast fitness turned out to be 0.574.
The value for U53C A65C was 0.878; that for U53C A65U was 0.788.
The value for C55G C60G C66U was at most 0.5; that for C55A C62U was 0.685; that for U54C A69U was 0.986.
The value for U54C A69C was 0.965; that for U53A A57U A65U was 0.725.
In the case of U53A G63A, the yeast fitness amounted to 0.618.
As for G52A, the figure is 0.696; as for G52U, 0.785.
The value for G52C was 0.635.
G52C A70U: the yeast fitness is 0.804.
As for G52C A57U, the figure is 0.514; as for C55U G58C, 0.842.
Regarding G51A U59A C61U G67A, the yeast fitness was at most 0.5.
The value for C55A A57C was 0.597; that for C55A A57G was 0.671.
Turning to C55A A57U, the yeast fitness amounted to 0.694.
The value for C55U C60U was 0.584.
The value for C55A G68A was 0.674.
The value for G52A U59A A69C was 0.571; that for U54A A70G was 0.702.
As for U54A A70U, the yeast fitness amounted to 0.768.
As for G51A U53C, the figure is 0.745.
Regarding C55U C66G A70C, the yeast fitness is at most 0.5.
As for G56A C62G U64G, the figure is at most 0.5; as for G52A U59A, 0.666; as for G56A G67C, 0.812.
Consider G56A G67A, for which the yeast fitness was 0.901.
As for G56C C61A, the figure is at most 0.5.
The value for U53G G58C was 0.716; that for G51A U59A C62G was at most 0.5.
Turning to G56C A65G, the yeast fitness turned out to be 0.606.
Consider G51C A65C, for which the yeast fitness came to 0.71.
As for G51C A65U, the figure is 0.597.
The value for C55A G56C was 0.522; that for G52A U59A A69C A70C was 0.609; that for G56C A57C A70G was 0.594.
In the case of G52A G68C, the yeast fitness stood at 0.744.
As for G52A G68U, the figure is 0.653; as for C55U A70C, 0.938.
For C55U A70U, the yeast fitness is 0.715.
As for C55A A57C G68C, the figure is 0.5; as for G52A C61U, 0.886.
The value for U54A C61G A69C was 0.57; that for U53A C66A was at most 0.5; that for C55A U59A was 0.513.
As for G56A U64C, the figure is 1.01.
For the variant U54A C55A C66G A70C, the yeast fitness is at most 0.5.
In the case of C55U C60A A65U, the yeast fitness is at most 0.5.
As for G52C A69U A70U, the figure is at most 0.5.
As for U54A U59C U64C, the figure is at most 0.5; as for C55U G63C, 0.567.
The value for C55A A70C was 0.807; that for U54C A57U C60A G68C was at most 0.5.
Regarding G56A C62U, the yeast fitness was found to be 0.967.
As to U54A U59C, the yeast fitness is 0.613.
G56C C66A: the yeast fitness amounted to 0.567.
For the variant G56C C66U, the yeast fitness was 0.699.
With C55A G68U A69U, the yeast fitness was at most 0.5.
The value for G51A G68C was 0.671; that for C55G C60U was at most 0.5.
As for U53A A57G, the figure is 0.556; as for C55G A57C, 0.713; as for C55G A57G, 0.638.
For the variant G52A U64C, the yeast fitness came to 0.789.
For G56A A65C A69C, the yeast fitness was at most 0.5.
Consider U54A A65U C66U, for which the yeast fitness was at most 0.5.
The value for U54C A69G A70G was 0.566; that for G51A G63C was 0.693.
Consider G51A G63A, for which the yeast fitness amounted to 0.739.
As for G52A U53A C66U, the figure is at most 0.5; as for U54C U64A A69U, 0.698; as for U54G C61G C62U A65U, at most 0.5.
Take U53C A57U U59A C66U: the yeast fitness worked out at 0.535.
On to G51C C55G C62A, for which the yeast fitness is at most 0.5.
In the case of G51A U53A A69C, the yeast fitness was at most 0.5.
As for G52A A69U, the figure is 0.853.
As for C55A A65C G68A, the figure is at most 0.5; as for G56A U59G, 0.762.
The value for U54A C60G C66U was at most 0.5; that for G52A A65U was 0.631.
As to G52A A65G, the yeast fitness turned out to be 0.86.
With U54C G56C, the yeast fitness was determined as 0.593.
In the case of U54A C55G A65C, the yeast fitness is 0.627.
As for G56C A57G C61G C66U A69G, the figure is at most 0.5; as for G51C C62U, 0.668.
For G51C C62G, the yeast fitness worked out at 0.528.
As for C55U C61A, the yeast fitness was found to be 0.524.
For the variant C55U C61G, the yeast fitness was at most 0.5.
Take G51C U64C: the yeast fitness worked out at 0.941.
G56A G63C: the yeast fitness came to 0.818.
As for G52A U54C, the figure is 0.589.
As for U53A G58U C61U C62A, the figure is at most 0.5; as for C55A C60A, 0.624.
The value for C55A C60U was 0.525; that for U54A A69C was 0.658; that for G52C C62A was 0.596.
Consider G52C C62G, for which the yeast fitness is 0.646.
For the variant G51C G67U, the yeast fitness was 0.504.
The value for G51C G67A was 0.572; that for U54C C55G was 0.654.
As for G51C C66U, the figure is 0.565; as for G51C C66A, at most 0.5.
The value for G52A C66A was 0.649; that for G52A C66U was 0.706; that for C55U A65C was 0.754.
As for C55U A65G, the yeast fitness is 0.623.
As for U54A U64C, the figure is 0.683; as for C55G C62U, 0.626; as for G56C A57U, 0.562.
For G52C C61G, the yeast fitness is at most 0.5.
As for U54C C61U, the figure is 0.868.
As for U54C C61G, the figure is 0.713.
On to U54C C61A, for which the yeast fitness is 0.776.
Consider G52C G68C, for which the yeast fitness is 0.639.
As for C55A G67C, the figure is 0.686; as for G51C A69U, 0.624.
As for G52A C55A, the yeast fitness turned out to be 0.581.
With G52A C55G, the yeast fitness is 0.561.
As for G52A C55U, the figure is 0.561.
G51U: the yeast fitness amounted to 0.843.
In the case of G51C, the yeast fitness was 0.612.
With U53G U64C, the yeast fitness was determined as 0.669.
As for G51C A57U, the figure is 0.691.
As to G51C A57C, the yeast fitness is 0.551.
The value for G51C A57G was 0.52.
As to G52A G56C A65U, the yeast fitness was at most 0.5.
As for C55U C62G C66A, the figure is 0.53.
As for G52C A65C A70G, the figure is 0.515; as for U54G C62G, 0.559.
For G51A U59A, the yeast fitness worked out at 0.696.
The value for U53G G56C C60A was at most 0.5.
As to U54A G67C G68A, the yeast fitness is at most 0.5.
Regarding G52A G56U A70U, the yeast fitness is at most 0.5.
Take U53A G67C: the yeast fitness worked out at 0.664.
G51C A70U: the yeast fitness was 0.662.
For the variant G52A A57G G58A A70U, the yeast fitness was at most 0.5.
As for U53G G63C A69C, the yeast fitness was at most 0.5.
The value for C55A C61G was at most 0.5.
Regarding U54A C62U A65G G68A, the yeast fitness was at most 0.5.
The value for G52A G58A A65G was 0.684; that for C55A C62U C66U was 0.517.
As for U53C A65U C66U, the figure is at most 0.5; as for U53A C62U, 0.827.
The value for G51C U54A A57C was 0.859; that for C55G C60U G68C was at most 0.5.
As for C55U G63A C66G, the yeast fitness is at most 0.5.
With G56A A65G, the yeast fitness is 1.01.
As for G56A A65C, the yeast fitness is 1.1.
With G56A G58C U64A A69G, the yeast fitness was found to be 0.545.
As for C55A A69U, the figure is 0.694; as for G52A A70C, 0.675; as for G52A A57U C61G, at most 0.5.
Regarding U54C G56C G58A, the yeast fitness stood at 0.55.
The value for C55G A70G was 0.673; that for C55G A57U A65C was at most 0.5; that for U54C U59C was 0.714.
On to U54C U59A, for which the yeast fitness came to 0.82.
The value for G56C G67A A70C was 0.527; that for G51C A57G C61U A65C was at most 0.5.

The record behind these values is the RNAGym collection of RNA variant scans (doi:10.1126/science.aae0568).
